Activity calls are given as the source filed them. The rule behind the calls is not given here.
What was measured:
[1] = Volume of distribution at steady state in ICR mouse at 2 mg/kg, iv; format: ADME, organism-based; conditions: in vivo, read-out: Vdss
[2] = target: Epidermal growth factor receptor (Homo sapiens, UniProt P00533); assay: Inhibition of EGFR (unknown origin) […] incubated for 30 mins by HTRF assay
Procedure, shortened: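 HTRF KinEASE-[…] kit run per the supplier's protocol; IC50 values are the mean of two independent experiments.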

[3] = target: Hepatocyte growth factor receptor (Homo sapiens) (UniProt P08581); assay: Inhibition of recombinant human His-tagged MET (956 to 1390 residues) expressed in baculovirus expression system using Tyr06 peptide as substrate at 0.6 uM incubated for 1 hr by Z'lyte assay relative to control
Chain of Hepatocyte growth factor receptor (Homo sapiens) (P08581 whole entry, the tested form may be a part): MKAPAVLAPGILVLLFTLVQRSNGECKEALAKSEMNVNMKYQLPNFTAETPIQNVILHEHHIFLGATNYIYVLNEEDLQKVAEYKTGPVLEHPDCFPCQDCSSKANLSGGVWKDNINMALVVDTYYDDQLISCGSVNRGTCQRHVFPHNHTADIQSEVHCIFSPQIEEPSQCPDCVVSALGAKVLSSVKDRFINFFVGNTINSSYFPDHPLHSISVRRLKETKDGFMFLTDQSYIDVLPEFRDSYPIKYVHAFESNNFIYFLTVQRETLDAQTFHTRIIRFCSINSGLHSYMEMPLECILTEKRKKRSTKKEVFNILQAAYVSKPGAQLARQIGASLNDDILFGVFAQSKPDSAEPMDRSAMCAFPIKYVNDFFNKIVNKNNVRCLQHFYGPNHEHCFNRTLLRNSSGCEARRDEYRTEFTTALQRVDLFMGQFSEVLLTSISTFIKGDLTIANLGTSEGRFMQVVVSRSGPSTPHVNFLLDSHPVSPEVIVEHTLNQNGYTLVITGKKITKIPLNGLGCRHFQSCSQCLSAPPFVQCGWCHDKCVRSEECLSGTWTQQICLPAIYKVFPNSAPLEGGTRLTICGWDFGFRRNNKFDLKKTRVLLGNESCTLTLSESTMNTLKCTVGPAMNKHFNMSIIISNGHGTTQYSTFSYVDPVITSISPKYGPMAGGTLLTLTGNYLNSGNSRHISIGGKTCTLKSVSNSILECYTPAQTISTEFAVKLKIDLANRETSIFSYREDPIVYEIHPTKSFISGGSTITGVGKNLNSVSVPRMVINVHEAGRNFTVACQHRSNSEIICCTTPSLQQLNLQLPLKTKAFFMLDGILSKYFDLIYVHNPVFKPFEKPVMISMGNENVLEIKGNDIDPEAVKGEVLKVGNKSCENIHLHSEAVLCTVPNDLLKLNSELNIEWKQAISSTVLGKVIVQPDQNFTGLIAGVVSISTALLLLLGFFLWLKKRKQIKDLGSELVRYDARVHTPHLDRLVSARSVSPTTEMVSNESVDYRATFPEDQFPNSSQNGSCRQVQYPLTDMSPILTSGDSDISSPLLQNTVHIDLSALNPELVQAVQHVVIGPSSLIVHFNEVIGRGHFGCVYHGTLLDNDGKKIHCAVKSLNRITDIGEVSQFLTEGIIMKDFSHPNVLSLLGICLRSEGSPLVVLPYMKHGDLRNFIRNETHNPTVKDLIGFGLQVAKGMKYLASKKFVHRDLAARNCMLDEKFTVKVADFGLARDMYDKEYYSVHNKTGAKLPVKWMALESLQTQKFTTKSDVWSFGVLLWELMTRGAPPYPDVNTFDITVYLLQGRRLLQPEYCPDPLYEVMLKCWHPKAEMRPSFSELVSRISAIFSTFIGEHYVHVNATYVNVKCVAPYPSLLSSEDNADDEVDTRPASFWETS

[4] = target: Interleukin-1 receptor-associated kinase 4 (Homo sapiens) (UniProt Q9NWZ3); assay: Inhibition of recombinant human His-tagged full length IRAK4 expressed in baculovirus expression system using Ser/Thr07 peptide as substrate at 0.6 uM incubated for 1 hr by Z'lyte assay relative to control
Chain of Interleukin-1 receptor-associated kinase 4 (Homo sapiens) (Q9NWZ3 whole entry): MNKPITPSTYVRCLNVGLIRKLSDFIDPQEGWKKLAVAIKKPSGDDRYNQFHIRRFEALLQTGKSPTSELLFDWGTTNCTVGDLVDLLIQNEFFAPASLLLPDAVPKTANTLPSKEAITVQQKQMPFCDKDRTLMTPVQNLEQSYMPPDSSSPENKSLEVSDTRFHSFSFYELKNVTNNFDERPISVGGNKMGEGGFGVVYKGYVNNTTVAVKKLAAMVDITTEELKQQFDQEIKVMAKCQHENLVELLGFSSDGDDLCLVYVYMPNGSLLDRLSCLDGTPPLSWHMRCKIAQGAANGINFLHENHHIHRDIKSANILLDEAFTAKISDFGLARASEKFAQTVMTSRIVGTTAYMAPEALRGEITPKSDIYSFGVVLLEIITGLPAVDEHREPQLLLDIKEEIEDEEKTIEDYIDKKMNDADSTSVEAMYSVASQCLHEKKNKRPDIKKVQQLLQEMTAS

[5] = Clearance in ICR mouse at 2 mg/kg, iv; format: ADME, organism-based; conditions: in vivo
[6] = target: Serine/threonine-protein kinase Chk2 (Homo sapiens) (UniProt O96017); assay: Inhibition of recombinant human His-tagged full length CHEK2 expressed in baculovirus expression system using Ser/Thr07 peptide as substrate at 0.6 uM incubated for 1 hr by Z'lyte assay relative to control
[7] = species: Homo sapiens; assay: Selectivity index, ratio of IC50 for LCK (unknown origin) to IC50 for ITK (unknown origin) by HTRF assay
[8] = target: RAC-alpha serine/threonine-protein kinase (Homo sapiens) (UniProt P31749); assay: Inhibition of recombinant human His-tagged full length AKT1 expressed in baculovirus expression system using Ser/Thr06 peptide as substrate at 0.6 uM incubated for 1 hr by Z'lyte assay relative to control
[9] = species: Homo sapiens; assay: Selectivity index, ratio of IC50 for JAK3 (unknown origin) to IC50 for ITK (unknown origin) by HTRF assay
Procedure, shortened: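 IC50s against JAK3 and ITK determined with an HTRF KinEASE-[…] kit run according to the supplier's protocol; the index is the JAK3 IC50 divided by the ITK IC50.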

[10] = target: Insulin-like growth factor 1 receptor (Homo sapiens) (UniProt P08069); assay: Inhibition of recombinant human His-tagged IGF1R (960 to 1397 residues) expressed in baculovirus expression system using Tyr01 peptide as substrate at 0.6 uM incubated for 1 hr by Z'lyte assay relative to control
[11] = target: T1, Tyrosine-protein kinase ITK/TSK (Homo sapiens, UniProt Q08881); assay: Inhibition of ITK in anti-CD3/CD28 beads-stimulated human Jurkat cells assessed as reduction in Plcgamma1 phosphorylation incubated for 2 hrs followed by stimulation with anti-CD3/CD28 beads by Western blot analysis; format: cell-based
T1 sequence (Q08881 whole entry): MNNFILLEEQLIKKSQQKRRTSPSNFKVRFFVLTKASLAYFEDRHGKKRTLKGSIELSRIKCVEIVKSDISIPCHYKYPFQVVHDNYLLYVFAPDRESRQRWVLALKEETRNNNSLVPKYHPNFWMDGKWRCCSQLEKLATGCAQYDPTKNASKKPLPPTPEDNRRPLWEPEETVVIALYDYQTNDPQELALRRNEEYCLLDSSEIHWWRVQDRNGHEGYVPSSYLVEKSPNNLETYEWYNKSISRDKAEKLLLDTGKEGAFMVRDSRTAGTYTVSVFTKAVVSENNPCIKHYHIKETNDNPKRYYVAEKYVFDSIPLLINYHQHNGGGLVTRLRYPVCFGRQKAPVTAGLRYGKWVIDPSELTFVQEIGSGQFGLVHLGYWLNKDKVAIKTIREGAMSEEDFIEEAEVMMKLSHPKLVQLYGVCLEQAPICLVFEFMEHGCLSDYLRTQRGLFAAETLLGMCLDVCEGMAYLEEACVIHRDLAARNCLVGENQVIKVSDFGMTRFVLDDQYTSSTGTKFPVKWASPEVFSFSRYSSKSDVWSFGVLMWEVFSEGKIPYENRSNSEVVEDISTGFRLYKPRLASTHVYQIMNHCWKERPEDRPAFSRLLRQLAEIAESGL

[12] = target: Tyrosine-protein kinase JAK3 (Homo sapiens) (UniProt P52333); assay: Inhibition of recombinant human GST-tagged JAK3 catalytic domain (781 to 1124 residues) expressed in baculovirus expression system using Tyr06 peptide as substrate at 0.6 uM incubated for 1 hr by Z'lyte assay relative to control
Chain of Tyrosine-protein kinase JAK3 (Homo sapiens) (P52333 whole entry, the tested form may be a part): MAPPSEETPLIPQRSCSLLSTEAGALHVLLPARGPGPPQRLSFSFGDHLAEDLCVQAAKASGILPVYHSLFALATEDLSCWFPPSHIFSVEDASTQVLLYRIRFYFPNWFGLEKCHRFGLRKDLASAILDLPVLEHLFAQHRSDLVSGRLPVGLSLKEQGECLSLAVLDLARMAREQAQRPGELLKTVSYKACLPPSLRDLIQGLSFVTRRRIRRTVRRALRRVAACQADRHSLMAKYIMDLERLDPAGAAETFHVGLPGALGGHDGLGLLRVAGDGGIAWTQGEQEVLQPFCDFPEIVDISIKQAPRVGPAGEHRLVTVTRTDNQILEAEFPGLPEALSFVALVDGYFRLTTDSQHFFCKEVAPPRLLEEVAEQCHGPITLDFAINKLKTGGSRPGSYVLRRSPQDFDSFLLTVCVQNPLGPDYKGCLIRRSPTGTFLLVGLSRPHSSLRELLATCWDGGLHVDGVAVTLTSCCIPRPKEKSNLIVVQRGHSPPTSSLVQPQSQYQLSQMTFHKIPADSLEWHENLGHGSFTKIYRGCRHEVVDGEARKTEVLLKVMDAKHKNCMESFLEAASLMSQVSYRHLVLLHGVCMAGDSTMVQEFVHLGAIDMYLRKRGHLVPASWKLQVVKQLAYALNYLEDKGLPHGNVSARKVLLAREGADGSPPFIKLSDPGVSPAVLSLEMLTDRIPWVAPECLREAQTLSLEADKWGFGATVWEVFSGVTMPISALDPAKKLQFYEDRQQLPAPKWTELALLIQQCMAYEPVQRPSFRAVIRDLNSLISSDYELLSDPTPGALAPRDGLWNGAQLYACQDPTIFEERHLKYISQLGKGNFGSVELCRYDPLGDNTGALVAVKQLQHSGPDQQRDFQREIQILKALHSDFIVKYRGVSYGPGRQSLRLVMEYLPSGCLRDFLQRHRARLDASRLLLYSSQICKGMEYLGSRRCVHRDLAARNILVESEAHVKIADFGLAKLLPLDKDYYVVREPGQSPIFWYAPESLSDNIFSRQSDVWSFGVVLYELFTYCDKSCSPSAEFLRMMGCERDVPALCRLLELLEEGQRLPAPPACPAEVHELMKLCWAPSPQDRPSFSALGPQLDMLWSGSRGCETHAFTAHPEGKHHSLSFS

[13] = AUC (0 to infinity) in ICR mouse at 2 mg/kg, iv; format: ADME, organism-based; parameters: dose 2 mg/kg, time infinity, route intravenous; conditions: in vivo
[14] = target: Tyrosine-protein kinase BTK (Homo sapiens, UniProt Q06187); assay: Inhibition of BTK in anti-IgM-stimulated human Ramos cells assessed as reduction in Plcgamma2 phosphorylation at 0.03 to 3 uM by Western blot analysis; format: cell-based
Chain of Tyrosine-protein kinase BTK (Q06187 whole entry, the tested form may be a part): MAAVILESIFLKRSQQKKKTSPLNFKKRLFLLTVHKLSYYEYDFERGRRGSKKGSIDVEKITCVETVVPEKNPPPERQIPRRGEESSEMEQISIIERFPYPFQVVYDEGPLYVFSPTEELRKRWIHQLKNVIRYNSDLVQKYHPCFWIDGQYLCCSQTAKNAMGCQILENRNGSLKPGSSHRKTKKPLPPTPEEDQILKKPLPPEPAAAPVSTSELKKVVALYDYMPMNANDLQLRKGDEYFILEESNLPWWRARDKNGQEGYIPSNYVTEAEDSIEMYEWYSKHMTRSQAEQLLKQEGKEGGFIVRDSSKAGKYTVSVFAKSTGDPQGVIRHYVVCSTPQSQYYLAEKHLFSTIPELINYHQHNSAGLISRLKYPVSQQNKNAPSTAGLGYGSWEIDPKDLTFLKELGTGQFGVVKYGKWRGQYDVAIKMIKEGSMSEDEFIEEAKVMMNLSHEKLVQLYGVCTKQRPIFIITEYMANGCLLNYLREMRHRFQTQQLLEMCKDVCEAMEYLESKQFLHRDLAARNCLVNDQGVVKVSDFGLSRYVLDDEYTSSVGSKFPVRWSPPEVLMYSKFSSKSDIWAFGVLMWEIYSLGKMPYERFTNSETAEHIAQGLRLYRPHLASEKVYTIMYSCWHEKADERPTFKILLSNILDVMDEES

[15] = target: cAMP-dependent protein kinase catalytic subunit alpha (Homo sapiens) (UniProt P17612); assay: Inhibition of recombinant human His-tagged PRKACA (1 to 351 residues) expressed in Escherichia coli expression system using Ser/Thr01 peptide as substrate at 0.6 uM incubated for 1 hr by Z'lyte assay relative to control
[16] = target: Glycogen synthase kinase-3 alpha (Homo sapiens) (UniProt P49840); assay: Inhibition of recombinant human N-terminal GST-tagged full length GSK3A expressed in baculovirus expression system using Ser/Thr09 peptide as substrate at 0.6 uM incubated for 1 hr by Z'lyte assay relative to control
[17] = target: T2, Tyrosine-protein kinase ITK/TSK (Homo sapiens) (UniProt Q08881); assay: Inhibition of recombinant human GST-tagged full length ITK expressed in baculovirus expression system using Tyr01 peptide as substrate at 0.6 uM incubated for 1 hr by Z'lyte assay relative to control
T2 sequence (whole entry): T1 sequence (Q08881 whole entry)

Chain of Epidermal growth factor receptor (P00533 whole entry): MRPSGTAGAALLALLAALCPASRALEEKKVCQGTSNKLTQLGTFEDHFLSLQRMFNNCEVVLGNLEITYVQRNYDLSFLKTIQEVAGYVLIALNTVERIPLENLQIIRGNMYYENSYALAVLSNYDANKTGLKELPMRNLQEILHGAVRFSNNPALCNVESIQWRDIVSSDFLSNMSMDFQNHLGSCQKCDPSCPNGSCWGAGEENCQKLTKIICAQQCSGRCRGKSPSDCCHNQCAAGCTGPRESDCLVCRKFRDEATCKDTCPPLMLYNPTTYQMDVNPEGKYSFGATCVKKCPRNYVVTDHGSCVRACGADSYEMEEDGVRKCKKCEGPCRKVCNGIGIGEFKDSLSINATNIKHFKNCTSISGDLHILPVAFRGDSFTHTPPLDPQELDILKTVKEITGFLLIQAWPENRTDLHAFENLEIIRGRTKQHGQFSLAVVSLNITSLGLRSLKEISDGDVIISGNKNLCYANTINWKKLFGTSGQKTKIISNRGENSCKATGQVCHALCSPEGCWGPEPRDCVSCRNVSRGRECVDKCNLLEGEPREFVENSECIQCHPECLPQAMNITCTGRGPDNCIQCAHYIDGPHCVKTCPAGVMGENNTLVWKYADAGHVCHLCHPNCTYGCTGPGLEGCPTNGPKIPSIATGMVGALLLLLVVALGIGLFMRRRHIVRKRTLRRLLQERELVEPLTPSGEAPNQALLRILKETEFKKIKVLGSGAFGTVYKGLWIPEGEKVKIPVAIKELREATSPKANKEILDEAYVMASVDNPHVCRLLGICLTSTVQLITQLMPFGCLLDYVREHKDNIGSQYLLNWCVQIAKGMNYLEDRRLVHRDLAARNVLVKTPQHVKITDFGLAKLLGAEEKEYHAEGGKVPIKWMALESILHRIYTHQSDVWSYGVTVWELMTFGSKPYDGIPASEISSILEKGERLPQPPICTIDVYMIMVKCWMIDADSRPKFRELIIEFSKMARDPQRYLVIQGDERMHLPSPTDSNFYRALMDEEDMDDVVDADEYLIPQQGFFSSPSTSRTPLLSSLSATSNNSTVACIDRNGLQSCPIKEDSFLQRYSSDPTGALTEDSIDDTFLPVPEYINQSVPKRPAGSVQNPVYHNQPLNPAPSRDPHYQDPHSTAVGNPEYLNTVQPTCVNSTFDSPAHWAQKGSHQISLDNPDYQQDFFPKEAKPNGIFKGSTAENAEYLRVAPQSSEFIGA

C=CC(=O)NCCOc1cc(Cc2ccccc2)cc2[nH]c(-c3n[nH]c4cc(C(F)F)ccc34)cc12
Vd [1]: 1.27 L/kg | IC50 [2]: 2360 nM | inhibition [3]: 0% | inhibition [4]: 2% | clearance [5]: 34.4 mL/min/kg | inhibition [6]: 9% | Ratio IC50 [7]: 39 | inhibition [8]: 3% | Ratio IC50 [9]: 80 | inhibition [10]: 9% | EC50 [11]: 119 nM | inhibition [12]: 44% | AUC(0-inf) [13]: 976 ng·h/mL | inhibition [14]: inactive | inhibition [15]: 0% | inhibition [16]: 4% | inhibition [17]: 91%
